pIC50, pKi: −log10 of the molar value.
Experiments:
[1] = Inhibition of bacterial NDM-1 (unknown origin) expressed in Escherichia coli EXPRESS BL21(DE3) assessed as inhibition constant by measuring rate of substrate hydrolysis by UV-visible spectrophotometry; set-up: species or system Bacteria
Summary of the method: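 Reporter-substrate assay with purified MBL (1–70 nM final) in 50 mM HEPES pH 7.5 at 30 °C. […] Inhibitor 0.5–1000 μM final. Ki derived from the v0/vi vs [I] slope assuming competitive inhibition, or from a Dixon plot. Ki given when inhibition >70%, otherwise % inhibition at 100 μM. Triplicate.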

Insulin-degrading enzyme = target: T1, Insulin-degrading enzyme (Homo sapiens, UniProt P14735); assay: Inhibition of recombinant human IDE using ATTO 655-Cys-Lys-Leu-Val-Phe-Phe-Ala-Glu-Asp-Trp as substrate measured after 45 mins by fluorescence assay
T1 sequence (P14735 whole entry): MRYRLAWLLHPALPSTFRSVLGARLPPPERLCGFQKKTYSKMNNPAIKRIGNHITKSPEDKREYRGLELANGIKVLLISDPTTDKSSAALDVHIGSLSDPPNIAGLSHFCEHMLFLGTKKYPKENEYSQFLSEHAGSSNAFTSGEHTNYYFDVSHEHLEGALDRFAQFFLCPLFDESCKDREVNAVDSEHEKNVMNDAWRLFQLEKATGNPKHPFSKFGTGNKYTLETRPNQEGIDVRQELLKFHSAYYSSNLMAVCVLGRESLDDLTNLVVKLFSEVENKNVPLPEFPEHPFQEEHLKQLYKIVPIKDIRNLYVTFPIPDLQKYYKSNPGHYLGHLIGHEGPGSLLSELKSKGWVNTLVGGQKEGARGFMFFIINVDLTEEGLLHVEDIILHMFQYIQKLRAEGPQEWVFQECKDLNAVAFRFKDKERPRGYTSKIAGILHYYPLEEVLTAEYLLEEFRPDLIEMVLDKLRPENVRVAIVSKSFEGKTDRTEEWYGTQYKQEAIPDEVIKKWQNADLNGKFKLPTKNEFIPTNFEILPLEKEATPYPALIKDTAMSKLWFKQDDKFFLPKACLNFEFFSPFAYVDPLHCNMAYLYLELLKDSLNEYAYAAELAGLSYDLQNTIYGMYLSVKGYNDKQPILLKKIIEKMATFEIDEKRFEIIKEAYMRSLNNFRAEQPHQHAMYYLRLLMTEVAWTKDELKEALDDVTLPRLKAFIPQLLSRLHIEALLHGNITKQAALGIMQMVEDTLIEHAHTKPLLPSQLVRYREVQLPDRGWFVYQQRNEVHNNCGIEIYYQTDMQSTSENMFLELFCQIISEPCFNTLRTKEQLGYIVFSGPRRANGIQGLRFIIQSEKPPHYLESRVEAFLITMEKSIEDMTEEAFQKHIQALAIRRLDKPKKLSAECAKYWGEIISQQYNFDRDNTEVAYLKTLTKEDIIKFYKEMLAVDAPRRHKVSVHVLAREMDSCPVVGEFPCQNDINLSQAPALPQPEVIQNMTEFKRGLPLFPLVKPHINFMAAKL

[2] = Stability in mouse plasma assessed as half life at 37 degC; type: ADME, cell-free
[3] = Metabolic stability in CD-1 mouse microsomes assessed as half life at 37 degC by LC-MS/MS analysis; type: ADME, Microsome
Summary of the method: (§1)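 Mouse liver microsomes, mixed gender, at 37 °C for 40 min; propranolol control. Reports t1/2, intrinsic clearance and % intact compound remaining at 40 min.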

[4] = target: T2, Endoplasmic reticulum aminopeptidase 1 (Mus musculus) (UniProt Q9EQH2); assay: Inhibition of recombinant mouse ERAAP using fluorogenic substrate H-Leu-AMC at 100 uM relative to control
T2 sequence (whole entry): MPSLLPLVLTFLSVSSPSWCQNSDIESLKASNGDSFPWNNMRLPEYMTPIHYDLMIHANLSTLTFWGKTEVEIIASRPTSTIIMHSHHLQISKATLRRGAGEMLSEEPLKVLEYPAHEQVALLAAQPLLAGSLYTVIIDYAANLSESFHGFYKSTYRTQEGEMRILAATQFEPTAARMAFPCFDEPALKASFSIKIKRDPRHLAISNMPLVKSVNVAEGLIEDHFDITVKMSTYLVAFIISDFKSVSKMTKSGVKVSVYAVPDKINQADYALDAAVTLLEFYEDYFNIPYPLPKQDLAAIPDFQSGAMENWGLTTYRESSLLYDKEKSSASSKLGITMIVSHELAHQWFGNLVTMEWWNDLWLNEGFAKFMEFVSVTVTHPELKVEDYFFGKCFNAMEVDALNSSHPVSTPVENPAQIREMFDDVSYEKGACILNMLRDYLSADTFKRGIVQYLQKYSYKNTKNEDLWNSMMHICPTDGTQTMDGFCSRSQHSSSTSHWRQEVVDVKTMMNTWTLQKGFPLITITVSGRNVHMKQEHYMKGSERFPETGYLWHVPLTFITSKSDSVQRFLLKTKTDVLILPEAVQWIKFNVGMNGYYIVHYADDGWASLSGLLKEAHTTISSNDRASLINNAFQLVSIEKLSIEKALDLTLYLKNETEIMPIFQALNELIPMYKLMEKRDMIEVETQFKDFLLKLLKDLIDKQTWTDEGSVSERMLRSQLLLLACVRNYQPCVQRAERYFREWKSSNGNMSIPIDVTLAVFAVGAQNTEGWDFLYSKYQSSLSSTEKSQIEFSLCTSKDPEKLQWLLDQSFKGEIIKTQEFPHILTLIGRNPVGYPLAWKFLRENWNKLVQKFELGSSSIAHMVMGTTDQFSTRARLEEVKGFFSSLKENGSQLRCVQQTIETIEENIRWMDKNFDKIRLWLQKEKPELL
Summary of the method: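 Mouse ERAAP, H-Leu-AMC substrate; undisclosed in-house control inhibitor. Percent inhibition at 100 μM, one experiment in duplicate.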

Klebsiella pneumoniae = assay: Antimicrobial activity against blaVIM-1-producing multidrug-resistant Klebsiella pneumoniae K47-25 clinical isolate assessed as meropenem MIC at 32 ug/ml by broth microdilution method (reference value: […] ug/ml); type: functional; conditions: dose 32 µg/ml
Summary of the method: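 Inoculum was 5×10^4 CFU/well. Each inhibitor was present at a fixed 32 μg/mL, and MICs were also taken without inhibitor.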

[5] = Metabolic stability in CD-1 mouse microsomes assessed as intrinsic clearance at 37 degC by LC-MS/MS analysis; type: ADME, Microsome; conditions: for Stability: mouse; for microsomal CLint: CD-1, mouse; summary of the method: as §1
Escherichia coli = assay: Antimicrobial activity against blaNDM-1-producing multidrug-resistant Escherichia coli SI-004 clinical isolate assessed as meropenem MIC at 32 ug/ml by broth microdilution method (reference value: 64 ug/ml)
[6] = Cytotoxicity against human HeLa cells assessed as LDH release incubated for 24 hrs by membrane integrity assay; type: toxicity, cell-based
Summary of the method: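 HeLa cells (20,000/well) exposed to compound up to 250 μM for 24 h at 37 °C, 5% CO2 in DMEM with 10% FBS, 4.5 mg/mL glucose and 2 mM L-glutamine. LDH release expressed as % of Triton X-100 maximum lysis; IC50 is the concentration giving 50% cytotoxicity.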

SMILES	pKi [1]	pIC50 (Insulin-degrading enzyme)	half-life [2] [h]	half-life [3] [h]	inhibition [4] [%]	MIC (Klebsiella pneumoniae) [µg/mL]	Stability [5]	MIC (Escherichia coli) [µg/mL]	CC50 at 24 h [6] [µM]	microsomal CLint [5] [µL/min/mg]
O=C(O)[C@H](CCCn1c(-c2ccc3ccccc3c2)n[nH]c1=S)N(Cc1c[nH]cn1)Cc1c[nH]cn1	7.52	5.04	> 6	> 0.667	63	0.03	Stable	0.06		
Cc1[nH]cnc1CN(Cc1c[nH]cn1)[C@@H](CCCn1c(-c2ccccc2)n[nH]c1=S)C(=O)O	7.42	4.46	> 6	> 0.667	42	0.06		0.06	105	5.5
O=C(O)[C@H](CCn1c(-c2ccccc2)n[nH]c1=S)N(Cc1c[nH]cn1)Cc1c[nH]cn1	7.40	4.77	> 6	> 0.667	51	0.06		0.06	> 250	10.6
O=C(O)[C@H](CCCn1c(-c2ccccc2)n[nH]c1=S)N(Cc1ccccn1)Cc1ccccn1	6.24	4.39	> 6	> 0.667	13	0.06		0.06		16.5
O=C(O)[C@H](CCCn1c(-c2ccccc2)n[nH]c1=S)N(Cc1c[nH]cn1)Cc1c[nH]cn1	7.52	4.70	> 6	> 0.667	51	0.03	Stable	0.06	> 250	

— ChEMBL document CHEMBL5236609, “Optimization of 1,2,4-Triazole-3-thiones toward Broad-Spectrum Metallo-β-lactamase Inhibitors Showing Potent Synergistic Activity on VIM- and NDM-1-Producing Clinical Isolates” (J Med Chem, 2022)
